# Bioassay records (PubChem)
# NF-kB neuron act: activators of NF-kB expression in neurons, primary screen, cell-based, HTS | human neuronal cells, NF-kB reporter expression; stronger effect = higher value | fold change at 12.5 µM | actives 1.6% (n = 190,000) | AID 1239, 2008; in the data active = fold change above about 3.3
# STAT1 blocker: STAT1 signaling inhibitors, primary screen, cell-based, HTS, luciferase reporter; NIH 3T3 STAT1-luciferase reporter, IFN-gamma, luminescence; inhibition, % at 5.5 µM; actives 0.35% (n = 200,000); AID 920, 2007;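 active = inhibition above a set limit, the mean inhibition across all tested compounds plus 3 SD, cut at about 34% in these data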;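 note: 0% = IFN-gamma with DMSO and 100% = IFN-gamma with 300 µM nifuroxazide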
# APP 5'UTR act: activators of APP 5'UTR luciferase reporter, primary screen, SH-SY5Y cells; activation, % at 2 µM; actives 1% (n = 190,000); AID 1276, 2008; SH-SY5Y APP 5'UTR luciferase reporter, luminescence; zero percent = DMSO vehicle wells;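 active = activation above a set limit, based on mean plus 3 SD of controls, cut at about 140% in these data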
# STAT3 act: IL-6 driven STAT3 reporter potentiators, primary screen, U3A cells, luciferase, luminescence, MLSCN library; actives 0.91% (n = 190,000); IL-6 STAT3-luciferase reporter; 100% = signal with IL-6 EC80 alone; activation (% of control), % at 5.6 µM; AID 871, 2007;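 active = activation above the screen-wide mean of compound activation plus 3 SD, cut at about 130% in these data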;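 note: 0% = background luminescence of wells with medium and substrate only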
#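 Material: STAT1-lacking human U3A cells, STAT3 luciferase reporter | Benchmarks: IL-6-only wells as 100% reference | Probe or stimulus: IL-6 (33 ng/mL) | Timing: Compound 1 h, then IL-6 6 h at 37 °C | Detection: Luminescence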
# STAT3 inh-1: IL-6 driven STAT3 reporter inhibitors, primary screen, U3A cells, luciferase, luminescence, MLSCN library; IL-6 STAT3-luciferase reporter; host cell line lacks STAT1; inhibition, % at 5.5 µM; actives 0.89% (n = 190,000); AID 862, 2007;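 active = inhibition above the mean inhibition across all screened compounds plus 3 SD, cut at about 44% in these data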;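 note: 0% = DMSO only wells and 100% = 100 µM nifuroxazide control wells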
# STAT1 activator: STAT1 signaling activators, primary screen, cell-based, HTS, luciferase reporter; NIH 3T3 STAT1-luciferase reporter, IFN-gamma, luminescence; 100% = IFN-gamma alone, no compound; actives 2.6% (n = 200,000); activation (% of control), % at 5.5 µM; AID 932, 2007;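 active = activation above the screen-wide mean activation plus 3 SD, cut at about 130% in these data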;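 note: raw ratio to IFN-gamma control signal so 100% means no change and 0% no light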
# STAT3 inh-2: STAT3 reporter inhibitors, retest of hits, confirmation, U3A cells, luciferase, luminescence | actives 45% (n = 1,200) | AID 1265, 2008 | inhibition, % at 5.7 µM | shares compounds with STAT3 inh-1 | IL-6 STAT3 luciferase reporter; cell line lacks STAT1;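 active = inhibition above the hit cutoff computed for the primary STAT3 screen, cut at about 44% in these data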;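 note: 0% = IL-6 plus DMSO and 100% = IL-6 plus nifuroxazide control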
# NFkB inh STAT3ct: NF-kB reporter inhibitors in human cells, confirmation, counter-screen for STAT3 inhibitor project, cell-based, HEK293T, luciferase, TNF-alpha stimulus; shares compounds with STAT3 inh-1; TNF-alpha induced; inhibition, % at 5.7 µM; actives 36% (n = 1,200);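 active = inhibition above the mean of solvent-only control wells plus 3 SD, cutoff set per campaign, cut at about 13% in these data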;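 note: 0% = TNF-alpha with DMSO and 100% = TNF-alpha with MG high control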
# STAT1 inh STAT3c: STAT1 reporter inhibitors, IFN-gamma induced, confirmation, counter-screen for STAT3 inhibitor project, cell-based, NIH 3T3, luciferase luminescence | shares compounds with STAT3 inh-1 | NIH 3T3 STAT1-luciferase reporter | inhibition, % at 5.7 µM | actives 27% (n = 1,200) | AID 1317, 2008;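 active = inhibition above the mean plus 3 SD of solvent-only control wells, limit set per screening run, cut at about 16% in these data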;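 note: 0% = DMSO with IFN-gamma and 100% = nifuroxazide control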
# * = called active by the depositor; nt = no result shown. The list is not random: actives were taken first. Their share in the collection is about 5.1%.
SMILES,NF-kB neuron act,STAT1 blocker,APP 5'UTR act,STAT3 act,STAT3 inh-1,STAT1 activator,STAT3 inh-2,NFkB inh STAT3ct,STAT1 inh STAT3c
O=C(Nc1ccc(NC(=O)C2CCCCC2)cn1)c1ccco1,4.62*,-44.0,112.3,48.4,62.1*,140.3*,30.4,-23.2,-62.2
O=C1NC(c2ccc(Cl)cc2)=COc2ccccc21,1.04,-9.4,13.6,97.8,6.6,108.4,nt,nt,nt
Cc1ccc(NC(=O)c2ccc(CN3CCc4ccccc4C3)cc2)cc1,2.14,-1.7,41.6,40.4,70.8*,101.5,66.8*,17.5*,-7.8
S=C(Nc1cccc(Cl)c1Cl)Nn1cnnc1,1.21,-5.5,6.6,99.4,6.0,104.9,nt,nt,nt
CCC(=O)Nc1cccc(C(=O)/C=C/c2cccs2)c1,2.63,-2.1,45.5,88.8,20.7,102.2,nt,nt,nt
O=S(=O)(NCC1CCCO1)c1ccc(-c2ccc(S(=O)(=O)NCC3CCCO3)cc2)cc1 (stereo not given),1.05,24.5,-6.3,37.5,78.5*,76.0,84.5*,33.1*,22.0*
COc1ccc(CCNC(=O)C2CCCN2S(=O)(=O)c2ccc(F)cc2)cc1OC (stereo not given),1.3,0.1,10.1,94.5,8.8,98.2,nt,nt,nt
Cc1cc(C(=O)CN2C(=O)C(=O)N(Cc3ccccc3)C2=O)c(C)n1-c1ccccc1F,0.88,-2.4,33.3,103.7,-3.9,102.8,nt,nt,nt
Cc1csc(NC(=O)Cc2nn(C)c(=O)c3ccccc23)n1,0.97,22.1,-12.7,55.1,54.2*,82.6,59.8*,17.7*,20.8*
Cc1ccc2nc(-c3ccccc3N)[nH]c2c1,1.07,21.4,198.2*,46.9,67.3*,77.9,11.9,-36.9,-148.6
Oc1ccc(/C=N/NC2=NCCCCC2)cc1,1.3,-4.5,-1.8,104.0,-4.6,104.1,nt,nt,nt
COc1cc(C)c(C(C)C)cc1S(=O)(=O)NCCCn1ccnc1,0.93,-0.4,-10.3,92.8,10.7,100.3,nt,nt,nt
Cc1cc(C(=O)CSc2nnc(N)s2)c(C)n1Cc1cccs1,2.69,-12.2,136.5*,57.5,50.7*,111.0,35.8,8.0,-46.2
CCCOc1ccc(-c2nnc(-c3ccco3)o2)cc1,2.82,29.3,103.6,37.9,78.5*,73.2,43.0,1.4,-50.4
CC[n+]1c(/C=C2\Sc3ccccc3N2C)ccc2cccc(C)c21,0.1,9.4,-51.9,32.8,84.5*,91.0,80.2*,31.1*,8.3
C[n+]1c2n(c3ccccc31)N=C(c1cc(C(C)(C)C)c(O)c(C(C)(C)C)c1)CS2,0.13,18.3,-29.9,34.9,79.1*,81.7,78.9*,36.6*,-3.5
COc1ccc(-c2nn(C)c(=O)c3ccccc23)cc1NC(=O)COc1ccc(C)cc1,0.98,15.7,10.4,45.7,65.0*,85.7,49.2*,10.4,12.7
COCCNC(=S)N1CCc2cc(OC)c(OC)cc2C1COc1ccc(C(C)C)cc1 (stereo not given),1.28,4.9,-4.7,109.7,-16.6,95.5,nt,nt,nt
CC1CCCC(C)N1CC(O)COc1c(F)cc(Br)cc1F (stereo not given),1.29,10.1,12.6,101.9,5.6,89.5,nt,nt,nt
CC(OC(=O)CCc1c[nH]c2ccccc12)C(=O)c1ccccc1 (stereo not given),1.5,-15.2,25.6,94.8,12.8,112.1,nt,nt,nt
CCOC(=O)c1cnc(SCC(=O)c2ccc(C)cc2)nc1N,1.29,-0.6,11.6,103.3,-0.1,103.1,nt,nt,nt
O=C(C(Cl)Cl)N1c2ccccc2OCC1c1ccccc1 (stereo not given),0.76,-19.8,1.8,63.1,50.2*,117.8,33.2,9.0,-1.8
COc1ccc(OC)c(NC(=O)CC2SC(=NCc3ccccc3)NC2=O)c1 (stereo not given),0.98,6.9,12.2,103.2,0.0,91.9,nt,nt,nt
CC1(C)CC(=O)C(C=NCCN2CCN(C3CC(=O)N(c4ccc(Br)cc4)C3=O)CC2)=C(O)C1 (stereo not given),1.03,-3.9,13.1,110.2,-7.0,102.2,nt,nt,nt
O=C(CN1CCC(c2nc3ccccc3s2)CC1)NCc1cccs1,1.05,12.3,-1.6,65.5,45.5*,88.8,27.9,-1.3,-1.0
SMILES,NF-kB neuron act,STAT1 blocker,APP 5'UTR act,STAT3 act,STAT3 inh-1,STAT1 activator,STAT3 inh-2,NFkB inh STAT3ct,STAT1 inh STAT3c
CN(C)c1ccc(/C=c2\sc3n(c2=O)CCCN=3)cc1,5.7*,-54.7,141.6*,45.7,63.9*,150.0*,10.6,-20.5,-179.0
O=c1[nH]c2ccccc2cc1-c1nnn(-c2ccc(F)cc2)n1,1.86,-25.2,91.4,nt,nt,125.0,nt,nt,nt
Cc1nc2ccccc2n1CC(O)COCC1CC=CCC1 (stereo not given),0.73,14.1,-12.8,63.0,44.3*,84.5,40.3,-0.5,10.6
COc1cccc2cc(-c3nnc(-c4ccccc4)o3)c(=O)oc12,1.86,-21.9,137.7*,63.8,46.2*,120.4,31.3,3.3,-66.8
Cc1cc(C(=O)COC(=O)c2n[nH]c3ccccc23)c(C)n1CC1CCCO1 (stereo not given),1.01,0.8,168.0*,46.9,64.4*,99.3,19.5,-4.6,-70.3
CCC(=O)/C=C1/Sc2ccccc2N1CC,0.74,-0.8,-29.4,86.3,19.4,99.7,nt,nt,nt
C=CCn1c(SCC(=O)NC2CCCc3ccccc32)nnc1-c1ccncc1 (stereo not given),0.92,3.7,7.8,97.9,2.8,96.7,nt,nt,nt
CCOCCCNc1ccc(N2C(=O)C3CCCCC3C2=O)cc1[N+](=O)[O-] (stereo not given),1.27,1.2,-9.0,103.2,-1.6,98.4,nt,nt,nt
COc1ccc(O)c(C(=O)CC(=O)c2ccccc2)c1,3.43*,-34.4,133.5,42.2,69.5*,131.5*,15.4,-25.0,-101.0
O=C(CCCOc1ccccc1)N1CCCCC1,2.07,-0.8,103.0,62.4,48.2*,100.7,7.0,-8.0,-74.4
O=c1c2ccccc2nc2n1CCC2O (stereo not given),0.99,-0.4,-14.9,nt,nt,99.3,nt,nt,nt
Cn1nc(CC(=O)Nc2ccc3c(c2)OCCO3)c2ccccc2c1=O,0.6,26.1,-4.7,33.6,82.9*,76.5,78.3*,34.0*,28.4*
